Reference: the RNAGym collection of RNA variant scans (doi:10.1126/science.aae0568)
Fewer inactive variants are shown than the library holds.

B1: tRNA (parent)
chain: GUUCCGUUGGCGUAAUGGUAACGCGUCUCCCUCCUAAGGAGAAGACUGCGGGUUCGAGUCCCGUACGGAACG

Variants of: B1
Assay: yeast fitness relative to wild type (ratio to wild type); higher = fitter; tRNA-Arg(CCU), competitive growth, 37 C, YPD
Procedure, shortened: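 Changes in genotype frequencies gave Darwinian fitness relative to wild type. Frequencies were read by 100-nucleotide paired-end sequencing of gene amplicons before and after pooled Saccharomyces cerevisiae strains, carrying tRNA-Arg(CCU) gene variants at the native locus, were competed in YPD at 37°C for 24 hours in six replicates. A genotype was kept only with ≥ 100 starting reads, and estimates < 0.5 were set to 0.5.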

Row | Variant | yeast fitness
1 | GUUCCGUUGGCGUAAUGGUAACGCGUCUCCCUCCUAAGGAGUAGACUGCGGGUUAGAGUCCCGUCCGGAACG [A42U C55A A65C] | 0.538
2 | GUUCCGUUGGCGUAAUGGUACCGCGUCUCCCUUCUAAGGAGAAGACUGCGGGUUCGAGUCACGUACGGAACG [A21C C33U C61A] | 0.593
3 | GUUCCGUUGGCGUAAUGGUUACGCGUCACCCUCCUAACGGGAAGACUGCGGGUUCGAGCCCCGUACGGAACG [A20U U28A G38C A40G U59C] | 0.637
4 | GUUCCGCUGGCGUAAUGGUAACGCGUUUCCCUCCUAAGGAGAAGUCUACGGGUUCGAGUCCCGUAUGGAACG [U7C C27U A45U G48A C66U] | ≤ 0.5
5 | GUUCCGUUGGCGUAAUGGUAACGCGUCUCCCUCCUAAGGAGCAGACUCAGGGUUCGAGUCCCGUACGGAACG [A42C G48C C49A] | ≤ 0.5
6 | GUUCCGUUGGCGUACUGGUAAGGCGUCUCCCUCCUAAGGAGAAGACUGCGGGUUCGAGUCCCGUACGGAACG [A15C C22G] | 0.658
7 | GUUCCGUUGGCGAAGUGGUAACGCGUGUCCCUCCUAAGGAGAAGACUGCGGGUUCGAGUCCCGUACGGAACG [U13A A15G C27G] | ≤ 0.5
8 | GUUCCGUUGGCGUUAUCGUAACGCGUCCCGCUCCUAAGGACCAGACCGCAGGUUCGAGUCCAGUACGGAACG [A14U G17C U28C C30G G41C A42C U47C G50A C62A] | ≤ 0.5
9 | GGUCCGUUGGCGUAAUGGUAACGCGUCUUCCUCCUAAGGAGAAGACUGGGGGUUGGAGUCCCCUACGGAACG [U2G C29U C49G C55G G63C] | ≤ 0.5
10 | GUUCCGUUGGCGUAAUGGUAACGCGUCUCUCUCCUAAGCAGAAGACUGCGGGUUCGAGUCCCGCACGGAACG [C30U G39C U64C] | 0.528
11 | GUUCCGUUGGCGUAAUGGUAACGCAUCUCCCUCCUAAGGAGAAGACUGCGGGUUCGAGUACCGUACGGAACG [G25A C60A] | 0.66
12 | GUUCCGUUGGCGUAAUGGUGACGCGUCUCCCUCCUAAGGGGGAGACUGCGGGUUUGAGUCCCGUACGGAACG [A20G A40G A42G C55U] | ≤ 0.5
13 | GUUCCGUUGGGGUAAUGGUAACGCGUCUCCGUCCUAAGGAGAAGACUGCGGGUUAGAGUCCCGUACGGAACG [C11G C31G C55A] | 0.618
14 | GUUCCGUUGGCGUAAUGGUAACGCGUCUUCCUCCUAGGGAGAAGACUGUGGGUUCGAGUCCCGUACGGAACG [C29U A37G C49U] | 0.613
15 | GUCCCGUUGGCGUUAUGGUAACGCGUCUCCCUCCUAUGGAGAAGACUGCGGGUUCGAGUACCGUACGGAACG [U3C A14U A37U C60A] | 0.586
16 | GUUCCGUUGGGGUAAAGGUAACGCGUCUUCCUCCUAAGGAGAAGACUGCGGGUUCGAGUCCCGUACGGCACG [C11G U16A C29U A69C] | 0.538
17 | GUUCCGUUGGCGUAAAGGUAACGCGUCACCCUCCUAAGGAGAAGACUGCGGGUUCGAGUCCCGCACGGAACG [U16A U28A U64C] | 0.568
18 | GUUCCGUUAGCGUAAUGGUAACGCGUCUCCCUCCUAAGGAGAAGACUGCGGGUUUGAGUCCCGUACGGAACG [G9A C55U] | 0.65
19 | GUUCCGUUGGCGUAAUGGUAACGCGUCUCCCUCCUAAGGAGUAGACUGCGGGUUCGCGUCUCGUUCGGAACG [A42U A57C C61U A65U] | 0.58

Row | Variant | yeast fitness
20 | GUUCAGUUGGCGUAAUGGUAGCGCGUCUCCAUCCUAAGGAGAAGACUGCGGGUUCGAGUCCCGUACGGAACG [C5A A21G C31A] | 0.642
21 | GUUCCGUUGGCGUAAUGGUAACGCGUCUCCUUCCUACGGAGAAGACUGCGGGUUCGAGUCCCGAACGGAACG [C31U A37C U64A] | ≤ 0.5
22 | GUUCCGUUGGCGUAAUGGUAGCGGGUCUCCGUCCUAAGGAGAUGACUGCGGGUUCGAGUCCCGUACGGAACG [A21G C24G C31G A43U] | ≤ 0.5
23 | GUUCCGUUGGAGUAAUGGUAACGCCUCUCCCUCCUAAGGAGAAGACUGCGGGUUCGUGUCCCGUACGGAACG [C11A G25C A57U] | 0.513
24 | GUUCCGUAGGCGUAAUGGUAACGCGUCUGCCCCCUAAGGAGAAGACUGCGGGUUCGAGUCCCGUACGGAACG [U8A C29G U32C] | ≤ 0.5
25 | GUUCCGUUGGUGUAAUGGUAACGCGUCUCCCUCCUAAGGAGUAGACUGCGGGUUCGAGUACCGUUCGGAACG [C11U A42U C60A A65U] | 0.553
26 | GUUCCGUUGGCGUAAUGGUAACGCGUGUCCCUCCUAAGGAGACGACUGCGGGUUCGAGUCCCGUACGGAACG [C27G A43C] | 0.611
27 | GUUCCGUUGCCGUAAUGGUAACGCGUCUCCCUCCUAAGGAGAAGGCUGCGGGUUCGAGUCCCGUCCGGCACG [G10C A45G A65C A69C] | 0.571
28 | GUUCCGUUGGCGUAAUGGUAACGCGUCUCCCUCCUAACGAGAAGACUGCGGGUUCGAGUCCUGCACGGAUCG [G38C C62U U64C A70U] | ≤ 0.5
29 | GUCCCGUUGGCGUAAUGGUAACGCGUCUCCCUCCUAAGGAGAAGACUGCAGGUUCGAGUCCCGUACGCAACG [U3C G50A G68C] | 0.609
30 | GUUCCGUUGGCGUAAUAGUAUCGCGUCUCCCUCGUAACGAGAAGACUGCGGGUUCCAGUCCCGUACGGAACG [G17A A21U C34G G38C G56C] | ≤ 0.5
31 | GUUCCGUUGGCGUAAUGGUAACGCGUCUCCCUCCUCAGGAGAAGACUGCGGGUUCGAGUCCCCUACGGAACG [A36C G63C] | 0.558
32 | GUUCCGUUGGCGUAAUGGUAACGUGUCUCCCUUCUAAGGAGAAGACUGCGGGUUCGAGUCCCGUACGGAACG [C24U C33U] | 0.747
33 | GUUCCGUUGGCGUAAUGGUAACGCCUCUACCUCCUAAGGAGAAGACUGCGGGUUCGAGUCCCGUACGGAACG [G25C C29A] | 0.696
34 | GCUCCGUUGGCGUAAUGGUAACGCGUCUCCCUCCUAAGGAGAAGACUGCGGGUUCGAGUCCUGUACGCGACG [U2C C62U G68C A69G] | ≤ 0.5
35 | GUUCCGAUGACGUAAUGGUCACGCGUCUACCUCCUAAGGAGAAGACUGCGGGUAUGAGUCCCGUACGGAACG [U7A G10A A20C C29A U54A C55U] | ≤ 0.5
36 | GUUUCGUUGGCGUAAUGGUAACGCGUCUCCCUCCUAAGGAGAAGACUGUGGGUUCGAGUCCCGAACGGAACG [C4U C49U U64A] | 0.589
37 | GUUCCGUUGGCGUAAUGGUAACGCGUCUCCCUCCUAAGGAGAAGAUUGCGGGUUCGAGUCCCGUACUGAACG [C46U G67U] | 0.869
